Source: article PMC7781011 (Journal of Inflammation Research, 2020)

Columns and labels:
[1] = molecular target: T1, human mPGES-1 (Homo sapiens, UniProt O14684); test: Cell-free mPGES-1 assay; type: biochemical
T1 sequence (O14684 1-152): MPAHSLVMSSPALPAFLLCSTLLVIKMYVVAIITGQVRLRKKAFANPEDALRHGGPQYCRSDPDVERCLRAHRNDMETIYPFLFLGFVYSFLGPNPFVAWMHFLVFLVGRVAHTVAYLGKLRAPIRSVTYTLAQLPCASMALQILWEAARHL
Outline: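 Enzyme in 15 mM Tris-HCl pH 7.4 with 1 mM GSH, preincubated 20 min with compound (0.1–100 µM); plate held 15 min at 20°C. PGH2 (final 2.8 µM) added, 45 s at room temperature, then stopped with SnCl2 in 1N HCl. PGE2 by ELISA, in triplicate, % inhibition versus untreated. Human enzyme from E. coli or commercial; mouse enzyme from vas deferens/seminal vesicles. IC50 by four-parameter nonlinear regression.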

[2] = molecular target: T2, rat mPGES-1 (Rattus norvegicus, UniProt Q9JHF3); test: Cell-free mPGES-1 assay; type: biochemical; conditions: IC50 mPGES-1, cell-free
T2 sequence (Q9JHF3 1-153): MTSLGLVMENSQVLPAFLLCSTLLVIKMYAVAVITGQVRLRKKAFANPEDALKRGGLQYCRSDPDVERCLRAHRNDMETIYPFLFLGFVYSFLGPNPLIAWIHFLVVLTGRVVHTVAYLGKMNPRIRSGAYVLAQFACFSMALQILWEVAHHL

[3] = molecular target: T3, human 5-LOX (Homo sapiens, UniProt P09917); test: Cell-free fluorometric 5-LOX assay; type: biochemical; conditions: IC50 5-LOX
T3 sequence (P09917 1-674): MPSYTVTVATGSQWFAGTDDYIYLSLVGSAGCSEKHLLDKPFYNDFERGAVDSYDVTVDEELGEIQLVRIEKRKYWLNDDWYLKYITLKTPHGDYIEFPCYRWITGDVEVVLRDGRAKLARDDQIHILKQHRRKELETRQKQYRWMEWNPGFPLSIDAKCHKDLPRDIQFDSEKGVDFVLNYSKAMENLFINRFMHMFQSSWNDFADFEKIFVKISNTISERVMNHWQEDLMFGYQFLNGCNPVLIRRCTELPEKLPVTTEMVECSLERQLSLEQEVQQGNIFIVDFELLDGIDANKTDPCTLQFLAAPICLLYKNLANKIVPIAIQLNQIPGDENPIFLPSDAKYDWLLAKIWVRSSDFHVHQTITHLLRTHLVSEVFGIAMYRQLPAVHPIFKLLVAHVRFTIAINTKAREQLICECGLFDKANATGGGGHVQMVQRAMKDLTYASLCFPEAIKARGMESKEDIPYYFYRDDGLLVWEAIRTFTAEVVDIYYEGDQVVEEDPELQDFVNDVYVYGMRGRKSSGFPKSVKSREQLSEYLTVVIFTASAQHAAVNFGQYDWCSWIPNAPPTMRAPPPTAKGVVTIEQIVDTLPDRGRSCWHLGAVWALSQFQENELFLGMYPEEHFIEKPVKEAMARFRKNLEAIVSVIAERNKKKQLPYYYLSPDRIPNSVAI

[4] = molecular target: T4, rat COX-1 (Rattus norvegicus, UniProt Q63921); test: Cell-free fluorometric COX-1 assay; type: biochemical
T4 sequence (Q63921 27-602): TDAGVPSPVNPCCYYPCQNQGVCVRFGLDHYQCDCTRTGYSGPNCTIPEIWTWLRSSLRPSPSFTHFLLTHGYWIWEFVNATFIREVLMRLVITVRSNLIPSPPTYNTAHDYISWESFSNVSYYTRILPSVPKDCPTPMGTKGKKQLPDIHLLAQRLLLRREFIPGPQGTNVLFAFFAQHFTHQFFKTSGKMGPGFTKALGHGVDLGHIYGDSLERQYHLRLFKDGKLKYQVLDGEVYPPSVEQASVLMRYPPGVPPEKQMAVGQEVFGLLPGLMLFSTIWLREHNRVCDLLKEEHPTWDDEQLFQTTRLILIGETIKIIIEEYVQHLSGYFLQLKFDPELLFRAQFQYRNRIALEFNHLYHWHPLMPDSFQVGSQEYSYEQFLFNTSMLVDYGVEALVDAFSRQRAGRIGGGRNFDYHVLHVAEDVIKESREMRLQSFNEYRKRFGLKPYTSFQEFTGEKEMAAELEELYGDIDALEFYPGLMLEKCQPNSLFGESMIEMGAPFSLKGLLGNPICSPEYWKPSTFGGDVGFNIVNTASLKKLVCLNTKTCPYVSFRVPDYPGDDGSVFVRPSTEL

[5] = molecular target: T5, mouse COX-2 (Mus musculus, UniProt Q05769); test: Cell-free fluorometric COX-2 assay; type: biochemical
T5 sequence (Q05769 18-604): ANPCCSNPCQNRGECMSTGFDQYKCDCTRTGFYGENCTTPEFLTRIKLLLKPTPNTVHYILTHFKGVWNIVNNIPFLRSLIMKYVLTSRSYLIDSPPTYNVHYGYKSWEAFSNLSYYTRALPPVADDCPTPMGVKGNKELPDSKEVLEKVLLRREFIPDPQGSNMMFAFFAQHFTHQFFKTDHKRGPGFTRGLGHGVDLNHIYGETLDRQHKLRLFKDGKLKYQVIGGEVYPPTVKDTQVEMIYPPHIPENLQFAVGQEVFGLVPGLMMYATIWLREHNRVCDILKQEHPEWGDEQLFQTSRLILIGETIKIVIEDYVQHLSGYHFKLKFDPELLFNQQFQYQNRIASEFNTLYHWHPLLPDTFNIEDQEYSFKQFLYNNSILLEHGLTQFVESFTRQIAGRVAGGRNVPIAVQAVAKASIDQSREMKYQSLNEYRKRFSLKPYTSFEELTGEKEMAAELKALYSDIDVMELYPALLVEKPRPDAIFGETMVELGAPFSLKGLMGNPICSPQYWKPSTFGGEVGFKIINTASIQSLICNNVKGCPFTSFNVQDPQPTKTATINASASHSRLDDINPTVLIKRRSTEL

[6] = test system: LTB4 production in LPS-stimulated macrophages of humans, mice, and rats; test: LTB4 production in LPS-stimulated macrophages, range over species; type: cell-based; conditions: Macrophage, read-out: IC50 range LTB4 production
Outline: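 Human macrophages derived from THP-1 monocytes with PMA. Rat/mouse peritoneal macrophages collected by lavage with ice-cold DMEM, selected by glass adherence (1 h, 37°C), Trypan-blue checked. Cells in DMEM+10% FBS at 10,000 (96-well) or 40,000 (24-well) per well, given non-toxic compound doses, then LPS 10 µg/mL for 24 h. PGE2, PGI2 and LTB4 measured in supernatant. IC50 by four-parameter nonlinear regression.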

[7] = test system: PGE2 production, colon tumor spheroids of Apc^Pirc/+ rats; test: PGE2 in colon spheroid culture supernatant; type: cell-based, rat; conditions: compared with the untreated control
Outline: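 Pirc rat colorectal crypt/single-cell spheroids grown in ultra-low-attachment wells in B27/N2, FBS, EGF, Noggin, R-spondin 1 and Y-27632 medium, changed every other day. PGE2 in supernatants of treated and untreated wells measured by ELISA, in pg/mL.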

Row | Compound | IC50 [1] [µM] | IC50 [2] [µM] | IC50 [3] [µM] | inhibition of COX-1 activity ([4]; cell-free, rat, up to the tested range of 1 mM) | inhibition of COX-2 activity ([5]; cell-free, mouse, up to the tested range of 1 mM) | IC50 [6] [µM] | inhibition of PGE2 production [7] [%] | IC50 [4] [µM] | IC50 [5] [µM]
1 | CC1(C)Cc2c(-c3ccccc3)c(-c3ccc(Cl)cc3)c(CC(=O)NCC(=O)O)n2C1 [LFA-9, 2-[[2-[2-(4-chlorophenyl)-6,6-dimethyl-1-phenyl-5,7-dihydropyrrolizin-3-yl]acetyl]amino]acetic acid] | 0.87 | 1.4 | 2.75 | did not show inhibition | did not show inhibition | 0.63 to 1.24 | 82 | – | –
2 | CC1(C)Cc2c(-c3ccccc3)c(-c3ccc(Cl)cc3)c(CC(=O)O)n2C1 [Licofelone, reference compound] | 14 | 12.3 | 2.13 | – | – | 0.53 to 1.6 | 63 | 1.81 | 2.01
